Where “and” joins values, the source holds several entries; their conditions need not be identical. Equal values may be shown once.

Consider ten molecules from ChEMBL document CHEMBL1122183, “Enhanced antitumor properties of 3'-(4-morpholinyl) and 3'-(4-methoxy-1-piperidinyl) derivatives of 3'-deaminodaunorubicin” (1982).

Assay [1] relates to L1210. Briefly: Concentration of drug necessary to reduce by 50% the incorporation of tritiated thymidine in the DNA of actively growing L1210 cells. The assay is classed as functional, Mus musculus. As to conditions: read-out: ED50 (the source's name). Summed up: (§1)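 Actively growing L1210 cells. Drug first dissolved in Me2SO, giving 1% final Me2SO. Incorporation of [3H]thymidine into DNA and [3H]uridine into RNA measured. ED50 is the drug concentration that reduces incorporation by 50%.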

The test system of a further assay is Nucleic Acid. Briefly: Thermal denaturation temperature (Tm) of isolated calf thymus helical DNA was measured. Format: functional. The note with it: Bos taurus. A digest of the protocol:
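Calf thymus DNA (P) 5.2 × 10^-5 M and drug 5.2 × 10^-6 M in 0.01 M phosphate buffer, pH 7, with EDTA and 5% final Me2SO. ΔTm is Tm of the DNA–drug complex minus Tm of DNA alone. Values <1 are read as insignificant binding.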

Assay [2] has as its system L1210. Nature of the assay: Concentration of drug necessary to reduce by 50% the incorporation of tritiated uridine in the RNA of actively growing L1210 cells. The assay is classed as functional, Mus musculus. The note with it: read-out: ED50 (the source's name). A digest of the protocol:
as §1

For a further assay, the species on record is Mus musculus. Briefly: Percentage rate of O2 consumption by liver microsomes and NADPH in the presence compared to the rate in presence of doxorubicin. Format: functional. A digest of the protocol:
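Rate of O2 consumption by liver microsomes with NADPH measured with the analogue at a single drug concentration. Expressed as a percentage of the rate obtained with doxorubicin.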
In general terms: Liver microsomes are vesicles of endoplasmic reticulum, rich in cytochrome P450 enzymes.

A further assay relates to P388. Nature of the assay: Antitumor efficacy at optimal dose of compound was measured against P388 leukemia in mice. Format: functional, Mus musculus. Summed up: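 Mice inoculated ip with P388 cells on day 0, then dosed on days 5, 9 and 13 across a series of doses, under NCI protocols. % T/C is the ratio of mean survival time of treated to untreated mice ×100; T/C >120 taken as active. Values are averages of two tests, or one test where only one was run.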

`COc1cccc2c1C(=O)c1c(O)c3c(c(O)c1C2=O)C[C@@](O)(C(C)=O)C[C@@H]3OC1CC(NC2CCCCC2)C(O)C(C)O1` (stereo partly specified): the EC50 in the assay on L1210 [1] (Mus musculus, L1210) stood at 64000 nM; with L1210 [2] (Mus musculus, L1210), 16000 nM. For the same molecule, the ΔTm (usually the shift of the melting midpoint relative to a reference) in the assay on Nucleic Acid worked out at 0.7 °C. Also, the O2 consumption in the assay listed under Mus musculus came out at 57%.

Take `COc1cccc2c1C(=O)c1c(O)c3c(c(O)c1C2=O)C[C@@](O)(C(C)=O)C[C@@H]3OC1CC(N2CCCCC2)C(O)C(C)O1` (stereo partly specified): the T/C – broadly, the result in the treated group divided by that in the control group, in per cent – in the assay on P388 was determined as 177%. Moreover, the EC50 in the assay on L1210 [1] (Mus musculus, L1210) was 500 nM; with L1210 [2] (Mus musculus, L1210), 50 nM. For the same molecule, in the assay on Nucleic Acid, the ΔTm was 16.8 °C. Also, the O2 consumption in the assay filed under Mus musculus amounted to 8%.

Regarding `COc1cccc2c1C(=O)c1c(O)c3c(c(O)c1C2=O)C[C@@](O)(C(C)=O)C[C@@H]3OC1CC(N2CCOCC2)C(O)C(C)O1` (stereo partly specified), the T/C in the assay on P388 is 166%. The EC50 in the assay with L1210 [1] is 760 nM and 340 nM; in the assay on L1210 [2], 100 nM and 14 nM. For the same molecule, the thermal shift (ΔTm) with Nucleic Acid turned out to be 6.1 °C. The O2 consumption in the assay filed under Mus musculus was found to be 25%.

With `COc1cccc2c1C(=O)c1c(O)c3c(c(O)c1C2=O)C[C@@](O)(C(C)=O)C[C@@H]3O[C@H]1C[C@H](N)[C@H](O)[C@H](C)O1` [DAUNORUBICIN], in the assay on P388, the T/C was 130%. In addition, the EC50 was 660 nM with L1210 [1] (Mus musculus, L1210) and 330 nM in the assay with L1210 [2] (Mus musculus, L1210).

Take `COc1cccc2c1C(=O)c1c(O)c3c(c(O)c1C2=O)C[C@@](O)(C(C)O)C[C@@H]3O[C@H]1C[C@H](N2CCCCC2)[C@H](O)[C@H](C)O1` (stereo partly specified): the T/C in the assay on P388 is 162%. Also, the EC50 is 620 nM in the assay with L1210 [1] (Mus musculus, L1210) and 40 nM in the assay with L1210 [2] (Mus musculus, L1210). In addition, in the assay on Nucleic Acid, the ΔTm was found to be 12.9 °C.

Take `COc1cccc2c1C(=O)c1c(O)c3c(c(O)c1C2=O)C[C@@](O)(C(C)=O)C[C@@H]3OC1CC(NC2CCOCC2)C(O)C(C)O1` (stereo partly specified): the T/C in the assay on P388 amounted to 136%. Also, the EC50 came to 2000 nM in the assay with L1210 [1] (Mus musculus, L1210) and 610 nM in the assay on L1210 [2] (Mus musculus, L1210). The ΔTm with Nucleic Acid stood at 4 °C. The O2 consumption in the assay listed under Mus musculus worked out at 68%.

In the assay on P388, `COc1cccc2c1C(=O)c1c(O)c3c(c(O)c1C2=O)C[C@@](O)(C(C)O)C[C@@H]3O[C@H]1C[C@H](N2CCC(OC)CC2)[C@H](O)[C@H](C)O1` (stereo partly specified) showed a T/C of 199%. Also, the EC50 in the assay on L1210 [1] (Mus musculus, L1210) was found to be 580 nM; in the assay on L1210 [2] (Mus musculus, L1210), 80 nM. The thermal shift (ΔTm) in the assay with Nucleic Acid is 9.5 °C. For the same molecule, in the assay filed under Mus musculus, the O2 consumption was 64%.

Consider `COc1cccc2c1C(=O)c1c(O)c3c(c(O)c1C2=O)C[C@@](O)(C(C)O)C[C@@H]3O[C@H]1C[C@H](N2CCOCC2)[C@H](O)[C@H](C)O1` (stereo partly specified), for which, in the assay with P388, the T/C amounted to 153%. Further, the EC50 in the assay on L1210 [1] (Mus musculus, L1210) turned out to be 2200 nM; in the assay with L1210 [2] (Mus musculus, L1210), 530 nM. Besides, the ΔTm in the assay on Nucleic Acid was 4.1 °C. Moreover, the O2 consumption in the assay listed under Mus musculus stood at 29%.

On to `COc1cccc2c1C(=O)c1c(O)c3c(c(O)c1C2=O)C[C@@](O)(C(C)=O)C[C@@H]3OC1CC(N2CCC(OC)CC2)C(O)C(C)O1` (stereo partly specified), for which the T/C with P388 stood at 199%. The EC50 is 630 nM in the assay on L1210 [1] (Mus musculus, L1210) and 120 nM in the assay with L1210 [2] (Mus musculus, L1210). The ΔTm in the assay on Nucleic Acid is 13.3 °C. For the same molecule, the O2 consumption in the assay filed under Mus musculus was found to be 82%.

Consider `COc1cccc2c1C(=O)c1c(O)c3c(c(O)c1C2=O)C[C@@](O)(C(=O)CO)C[C@@H]3O[C@H]1C[C@H](N)[C@H](O)[C@H](C)O1` [DOXORUBICIN], for which the T/C with P388 is 160%. The EC50 in the assay on L1210 [1] (Mus musculus, L1210) came to 1500 nM; in the assay on L1210 [2] (Mus musculus, L1210), 580 nM. In addition, in the assay on Nucleic Acid, the ΔTm was 13.4 °C. For the same molecule, in the assay filed under Mus musculus, the O2 consumption came out at 100%.
